# Reference: ChEMBL document CHEMBL1123822, “Lysosomotropic agents. 7. Broad-spectrum antifungal activity of lysosomotropic detergents” (1987)
# Key:
# Type in all cases: functional
# [1] = tested on: Aspergillus flavus; assay: The compound was tested for antifungal activity against Aspergillus flavus MF0383 using agar dilution assay
# Procedure, shortened: (§1)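 Standardized agar dilution in Kimmig agar with 5% glycerol. Lysosomotropic detergents solubilized in 10% Me₂SO. Twofold serial dilutions in sterile distilled water gave final agar concentrations of 128 to 0.06 μg/mL. Stated error ±1 dilution stage.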
# [2] = tested on: Aspergillus fumigatus; assay: The compound was tested for antifungal activity against Aspergillus fumigatus MF4839 using agar dilution assay; procedure, shortened: as §1
# [3] = tested on: Candida albicans; assay: The compound was tested for antifungal activity against Candida albicans MY0992 using agar dilution assay; procedure, shortened: as §1
# [4] = tested on: Candida albicans; assay: The compound was tested for antifungal activity against Candida albicans MY1013 using agar dilution assay; procedure, shortened: as §1
# [5] = tested on: Candida albicans; assay: The compound was tested for antifungal activity against Candida albicans MY1055 using agar dilution assay; procedure, shortened: as §1
# [6] = tested on: Diutina rugosa; assay: The compound was tested for antifungal activity against Candida rugosa MY1022 using agar dilution assay; procedure, shortened: as §1
# [7] = tested on: Candida parapsilosis; assay: The compound was tested for antifungal activity against Candida parapsilosis MY1009 using agar dilution assay; conditions: Lodderomyces parapsilosis; procedure, shortened: as §1
# [8] = tested on: Candida parapsilosis; assay: The compound was tested for antifungal activity against Candida parapsilosis MY1010 using agar dilution assay; conditions: Lodderomyces parapsilosis; procedure, shortened: as §1
# [9] = tested on: Candida albicans; assay: The compound was tested for antifungal activity against Candida albicans MY1058 using agar dilution assay; procedure, shortened: as §1
# [10] = tested on: Candida albicans; assay: The compound was tested for antifungal activity against Candida albicans My1029 using agar dilution assay; procedure, shortened: as §1
# [11] = tested on: Cryptococcus neoformans; assay: The compound was tested for antifungal activity against Cryptococcus neoformans MY1051 using agar dilution assay
# Procedure, shortened: (§2)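 Standardized agar dilution on Kimmig agar with 5% glycerol. Detergents solubilized in 10% Me2SO; desoxycholate-stabilized amphotericin B diluted and titrated in sterile distilled water. Twofold dilutions in sterile distilled water gave final agar concentrations of 128 to 0.06 μg/mL. Error limit ±1 dilution stage.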
# [12] = tested on: Cryptococcus neoformans; assay: The compound was tested for antifungal activity against Cryptococcus neoformans MY1146 using agar dilution assay; procedure, shortened: as §2
# [13] = tested on: Candida albicans; assay: The compound was tested for antifungal activity against Candida stellatoidea MY1017 using agar dilution assay; procedure, shortened: as §2
# [14] = tested on: Pichia kudriavzevii; assay: The compound was tested for antifungal activity against Candida krusei MY1020 using agar dilution assay; procedure, shortened: as §1
# [15] = tested on: Candida tropicalis; assay: The compound was tested for antifungal activity against Candida tropicalis MY1011 using agar dilution assay; procedure, shortened: as §2
# [16] = tested on: Candida tropicalis; assay: The compound was tested for antifungal activity against Candida tropicalis MY1012 using agar dilution assay; procedure, shortened: as §2
# [17] = tested on: Kluyveromyces marxianus; assay: The compound was tested for antifungal activity against Candida pseudotropicalis MY1040 using agar dilution assay; procedure, shortened: as §1
# [18] = tested on: Naganishia albida; assay: The compound was evaluated for zone inhibition against Cryptococcus albidus MY1070 using disk diffusion assay; 23 Fuzzy edges
# Procedure, shortened: (§3)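 Disk diffusion: 25 μL of 250 μg/mL drug in methanol on 6.2 mm paper disks, dried at room temperature, placed on seeded agar and rewet with 25 μL 10% aqueous Me₂SO. Zones were read after overnight incubation, ±1 mm. Media were unbuffered, pH ca. 4.5–5.6: potato dextrose agar for filamentous fungi, Sabouraud dextrose for yeasts, unless YNB (76 mM ammonium sulfate, sole nitrogen source) or YED is named. Zone edges were scored fuzzy, slightly hazy, hazy or very hazy.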
# [19] = tested on: Cephalosporium; assay: The compound was evaluated for zone inhibition against Cephalosporium sp (MF4641) using disk diffusion assay; procedure, shortened: as §3
# [20] = tested on: Cercospora beticola; assay: The compound was evaluated for zone inhibition against Cercospora beticola (MF4608) using disk diffusion assay; 22 Fuzzy edges; procedure, shortened: as §3
# [21] = tested on: Papiliotrema laurentii; assay: The compound was evaluated for zone inhibition against Cryptococcus laurentii MY1074 using disk diffusion assay; 16 slightly hazy
# Procedure, shortened: (§4)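 Filter-paper disks (6.2 mm) loaded with 25 μL of a 250 μg/mL methanol solution, dried at room temperature, laid on seeded agar and rewet with 25 μL 10% aqueous Me₂SO. Media were unbuffered, pH ca. 4.5–5.6: potato dextrose agar for filamentous fungi, sabouraud dextrose agar for yeasts, unless noted. Inhibition zone diameter read after overnight incubation, ±1 mm. Zone edges scored fuzzy, slightly hazy, hazy or very hazy.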
# [22] = tested on: Fusarium oxysporum; assay: The compound was evaluated for zone inhibition against Fusarium oxysporum (MF4014) using disk diffusion assay; procedure, shortened: as §4
# [23] = tested on: Kluyveromyces marxianus; assay: The compound was evaluated for zone inhibition against Kluyveromyces fragilis MY1113 using disk diffusion assay; 13 Fuzzy edges; procedure, shortened: as §4
# [24] = tested on: Penicillium italicum; assay: The compound was tested for antifungal activity against Penicillium italicum MF2819 using agar dilution assay; procedure, shortened: as §2
# [25] = tested on: Penicillium; assay: The compound was evaluated for zone inhibition against Penicillium sp (MF5014) using disk diffusion assay; 22 Fuzzy edges; procedure, shortened: as §4
# [26] = tested on: Penicillium; assay: The compound was evaluated for zone inhibition against Penicillium sp (MF5016) using disk diffusion assay; 25 Fuzzy edges; procedure, shortened: as §4
# [27] = tested on: Penicillium; assay: The compound was evaluated for zone inhibition against Penicillium sp (MF5020) using disk diffusion assay; 21 Fuzzy edges; procedure, shortened: as §4
# [28] = tested on: Phoma; assay: The compound was evaluated for zone inhibition against Phoma sp (MF4332) using disk diffusion assay; 23 Fuzzy edges; procedure, shortened: as §4
# [29] = tested on: Saccharomyces cerevisiae; assay: The compound was tested for antifungal activity against Saccharomyces cerevisiae MY1027 using agar dilution assay; procedure, shortened: as §2
# [30] = tested on: Rhizomucor miehei; assay: The compound was evaluated for zone inhibition against Rhizomucor miehei (MF4784) using disk diffusion assay; procedure, shortened: as §4
# [31] = tested on: Nakaseomyces glabratus; assay: The compound was evaluated for zone inhibition against Torulopsis glabrata MY1062 using disk diffusion assay; procedure, shortened: as §4
# [32] = tested on: Saccharomyces cerevisiae; assay: The compound was evaluated for zone inhibition against Saccharomyces cerevisiae MY410 using disk diffusion assay; 9 Fuzzy edges; procedure, shortened: as §4
# [33] = tested on: Saccharomyces cerevisiae; assay: The compound was evaluated for zone inhibition against Saccharomyces cerevisiae YED MY34 using disk diffusion assay; procedure, shortened: as §4
# [34] = tested on: Trichoderma; assay: The compound was evaluated for zone inhibition against Trichoderma sp (MF4064) using disk diffusion assay; procedure, shortened: as §4
# [35] = tested on: Trichoderma viride; assay: The compound was evaluated for zone inhibition against Trichoderma lignorum (MF3560) using disk diffusion assay; 24 Fuzzy edges; procedure, shortened: as §4
# [36] = tested on: Ustilago maydis; assay: The compound was evaluated for zone inhibition against Ustilago zeae (MF1996) using disk diffusion assay; 28 Fuzzy edges; procedure, shortened: as §4
# [37] = tested on: Saccharomyces cerevisiae; assay: The compound was evaluated for mean zone diameter (inhibition) against yeast at the concentration of 125 ug/mL
# Procedure, shortened: (§5)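 Filter-paper disk diffusion (6.2 mm disks) with drug in methanol at the stated level, 25 μL per disk. Disks were air-dried at room temperature, laid on seeded agar, rewet with 25 μL 10% aqueous Me₂SO and incubated overnight. Media were unbuffered, pH ca. 4.5–5.6. The panel was 21 yeasts and 21 filamentous fungi. Zones of 0 mm were excluded from means.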
# [38] = tested on: Saccharomyces cerevisiae; assay: The compound was evaluated for mean zone diameter (inhibition) against yeast at the concentration of 250 ug/mL; procedure, shortened: as §5
# [39] = tested on: Saccharomyces cerevisiae; assay: The compound was evaluated for mean zone diameter (inhibition) against yeast at the concentration of 62.5 ug/mL; procedure, shortened: as §5
# [40] = tested on: Nakaseomyces glabratus; assay: The compound was tested for antifungal activity against Torulopsis glabrata MY1059 using agar dilution assay; procedure, shortened: as §2
# [41] = tested on: Candida tropicalis; assay: The compound was evaluated for zone inhibition against Candida tropicalis MY1012 using disk diffusion assay; 25 Fuzzy edges; procedure, shortened: as §3
# [42] = tested on: Meyerozyma guilliermondii; assay: The compound was tested for antifungal activity against Candida guilliermondii MY1019 using agar dilution assay; procedure, shortened: as §1
# [43] = tested on: Papiliotrema laurentii; assay: The compound was evaluated for zone inhibition against Cryptococcus laurentii MY1077 using disk diffusion assay; 22 Fuzzy edges; procedure, shortened: as §4
smiles,measurement,setting,value
CCCCCCCCCCCCn1ccnc1,MIC,[1],16 µg/mL
same,MIC,[2],16 µg/mL
same,MIC,[3],32 µg/mL
same,MIC,[4],16 µg/mL
same,MIC,[5],32 µg/mL
same,MIC,[6],32 µg/mL
same,MIC,[7],32 µg/mL
same,MIC,[8],16 µg/mL
same,MIC,[9],32 µg/mL
same,MIC,[10],32 µg/mL
same,MIC,[11],4 µg/mL
same,MIC,[12],4 µg/mL
same,MIC,[13],16 µg/mL
same,MIC,[14],32 µg/mL
same,MIC,[15],32 µg/mL
same,MIC,[16],8 µg/mL
same,MIC,[17],16 µg/mL
same,Inhibition zone,[18],23 mm
same,Inhibition zone,[19],13 mm
same,Inhibition zone,[20],22 mm
same,Inhibition zone,[21],16 mm
same,Inhibition zone,[22],18 mm
same,Inhibition zone,[23],13 mm
same,MIC,[24],4 µg/mL
same,Inhibition zone,[25],22 mm
same,Inhibition zone,[26],25 mm
same,Inhibition zone,[27],21 mm
same,Inhibition zone,[28],23 mm
same,MIC,[29],8 µg/mL
same,Inhibition zone,[30],15 mm
same,Inhibition zone,[31],11 mm
same,Inhibition zone,[32],9 mm
same,Inhibition zone,[33],15 mm
same,Inhibition zone,[34],18 mm
same,Inhibition zone,[35],24 mm
same,Inhibition zone,[36],28 mm
same,Inhibition zone,[37],15.8 mm
same,Inhibition zone,[38],16.8 mm
same,Inhibition zone,[39],14.4 mm
same,MIC,[40],16 µg/mL
same,Inhibition zone,[41],25 mm
same,MIC,[42],16 µg/mL
same,Inhibition zone,[43],22 mm
